Experimental data as given in ChEMBL document CHEMBL4251675, “Saroclides A and B, Cyclic Depsipeptides from the Mangrove-Derived Fungus Sarocladium kiliense HDN11-112” (J Nat Prod, 2018).
Calls of active or inactive are those of the source. The rule behind the calls is not given here.

Tests used:
HeLa = test: Cytotoxicity against human HeLa cells; format: functional, cell-based
Outline: (§1)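 HeLa, BEL-7402, HEK-293, HCT-116 and A549 lines tested by MTT or SRB method, with doxorubicin as positive control.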

Bel-7402 = test: Cytotoxicity against human Bel7402 cells; format: functional, cell-based; outline: as §1
HEK293 = test: Cytotoxicity against human HEK293 cells; format: functional, cell-based; outline: as §1
HCT-116 = test: Cytotoxicity against human HCT116 cells; format: functional, cell-based; outline: as §1
A549 = test: Cytotoxicity against human A549 cells; format: functional, cell-based; outline: as §1
Escherichia coli = test: Antibacterial activity against Escherichia coli after 20 hrs by double dilution method; format: functional, organism-based
Outline: (§2)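 Broth doubling-dilution assay against E. coli, S. aureus, C. albicans and B. subtilis, with chloramphenicol as positive control.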

Staphylococcus aureus = test: Antibacterial activity against Staphylococcus aureus after 20 hrs by double dilution method; format: functional, organism-based; outline: as §2
Bacillus subtilis = test: Antibacterial activity against Bacillus subtilis after 20 hrs by double dilution method; format: functional, organism-based; outline: as §2
Candida albicans = test: Antifungal activity against Candida albicans by double dilution method; format: functional, organism-based; outline: as §2
HepG2 [1] = test: Lipid lowering activity in human HepG2 cells assessed as reduction in oleic acid-induced lipid accumulation at 2.5 to 10 uM after 24 hrs by oil red O staining based spectrophotometric method; format: functional, cell-based
Outline: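 HepG2 in high-glucose DMEM/10% FBS at 37 °C, 5% CO2, grown to 90% confluence. Treated 24 h with compound (2.5, 5.0, 10.0 μM) or simvastatin 10 μM in high-glucose DMEM plus 100 μM oleic acid. Blank was serum-free DMEM alone, negative control OA alone. Neutral lipid by oil-red O staining, read spectrophotometrically at 358 nm. Means ± SEM, ≥3 experiments.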

HepG2 [2] = test: Lipid lowering activity in human HepG2 cells assessed as reduction in oleic acid-induced intracellular cholesterol level at 2.5 to 10 uM after 24 hrs […]; format: functional, cell-based
Outline: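 HepG2 at 90% confluence treated 24 h with compound (2.5, 5.0, 10.0 μM) or simvastatin 10 μM in high-glucose DMEM containing 100 μM oleic acid. Blank was serum-free DMEM, OA-only as negative control. Intracellular total cholesterol and triglyceride measured with commercial kits per manufacturer. Means ± SEM of at least three experiments.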

HepG2 [3] = test: Lipid lowering activity in human HepG2 cells assessed as reduction in oleic acid-induced triglyceride level at 2.5 to 10 uM after 24 hrs by oil red O staining based spectrophotometric method; format: functional, cell-based
HepG2 [4] = test: Cytotoxicity against human HepG2 cells assessed as reduction in cell viability at 20 uM after 20 hrs by MTT assay; format: cell-based; settings: hepg2, 20 h
Outline: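 HepG2 grown in high-glucose DMEM with 10% FBS at 37 °C, 5% CO2. Once confluent, incubated 20 h with compound. Medium then replaced with fresh medium containing 10% sterile-filtered MTT for 4 h. Formazan dissolved in isopropanol, absorbance read at 570 nm with 630 nm reference. Viability expressed as % of blank wells. Means ± SEM of at least three experiments.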

SMILES | Activity (HeLa) | Activity (Bel-7402) | Activity (HEK293) | Activity (HCT-116) | Activity (A549) | Activity (Escherichia coli) | Activity (Staphylococcus aureus) | Activity (Bacillus subtilis) | Activity (Candida albicans) | Activity (HepG2 [1]) | Activity (HepG2 [2]) | Activity (HepG2 [3]) | Activity (HepG2 [4])
CCC[C@@H]1C/C=C(\C)C(=O)CC(=O)N[C@H](Cc2ccccc2)C(=O)N2CCC[C@@H]2C(=O)O1 | inactive | inactive | inactive | inactive | inactive | inactive | inactive | inactive | inactive | – | – | – | –
CCC[C@@H]1C/C=C(\C)C(=O)CC(=O)N[C@H](Cc2ccccc2)C(=O)N2CCC[C@H]2C(=O)O1 | inactive | inactive | inactive | inactive | inactive | inactive | inactive | inactive | inactive | Active | Active | Active | Non-Toxic
